Common to all, as to type: functional, cell-based
In test [1] the test system is MCF7. In words: […] in human MCF7 cells expressing EGFP-LC3 assessed as EGFP levels at 100 nM after 4 hrs by Western blotting relative to control. In short, it runs like this: (§1)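 MCF-7 cells expressing EGFP-LC3 were exposed for 4 h to compounds alone or in combinations. Free EGFP band formation, a readout of EGFP-LC3 degradation, was followed by Western blot with anti-GFP antibody.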
On the technique in general: In western blotting, separated proteins are transferred to a membrane and probed.

Test [2] has as its system MCF7. In words: Inhibition of rapamycin-induced autophagy in human MCF7 cells expressing EGFP-LC3 assessed as decrease in EGFP levels at 100 nM after 4 hrs by Western blotting relative to control. Summed up: as §1
Test [3] has as its system MCF7. In words: Induction of autophagosome accumulation in human MCF7 cells expressing EGFP-LC3 assessed as punctate EGFP-LC3 level at => 1 nM after 4 hrs by automated microscopy relative to control.
For test [4], the system named is MCF7. Nature of the test: Induction of autophagosome accumulation in human MCF7 cells expressing EGFP-LC3 assessed as punctate EGFP-LC3 level at => 10 nM after 4 hrs by automated microscopy relative to control.
Test [5] has as its system MCF7. Nature of the test: Induction of autophagosome accumulation in human MCF7 cells expressing EGFP-LC3 assessed as punctate EGFP-LC3 level at 0.3 nM after 4 hrs by automated microscopy relative to control.
Test [6] deals with MCF7. In words: Induction of autophagosome accumulation in human MCF7 cells expressing EGFP-LC3 assessed as punctate EGFP-LC3 level at => 100 nM after 4 hrs by automated microscopy relative to control.
The subject of test [7] is MCF7. Nature of the test: […] in human MCF7 cells expressing EGFP-LC3 assessed as EGFP levels at 30 nM after 4 hrs by Western blotting relative to control.

Molecules are shown by their SMILES. Active and inactive are the calls of the source. The rule behind the calls is not given here.

For the molecule `CO/C1=C\C(C)=C\[C@@H](C)[C@@H](O)[C@@H](C)C/C(C)=C/C=C/[C@H](OC)[C@@H]([C@@H](C)[C@@H](O)[C@H](C)[C@@]2(O)C[C@@H](OC(=O)/C=C/C(=O)NC3=C(O)CCC3=O)[C@H](C)[C@@H](C(C)C)O2)OC1=O`, in the test with MCF7 [1], the outcome was inactive. Besides, the result in the test with MCF7 [2] and in the test with MCF7 [3] was Active.

On to `CO[C@H]1/C=C/C=C(\C)C[C@H](C)[C@H](O)[C@H](C)/C=C(C)/C=C(\C)C(=O)O[C@@H]1[C@@H](C)[C@@H](O)[C@H](C)[C@@]1(OC)C[C@@H](OC)[C@H](C)[C@@H](C(C)C)O1`, for which, in the test on MCF7 [1], the outcome was inactive. The outcome in the test on MCF7 [2] and in the test with MCF7 [3] was Active.

With `CO[C@H]1/C=C/C=C(\C)C[C@H](C)[C@H](O)[C@H](C)/C=C(C)/C=C(\C)C(=O)O[C@@H]1[C@@H](C)[C@@H](O)[C@H](C)C(=O)/C=C/[C@H](C)[C@H](O)C(C)C`, the outcome in the test with MCF7 [4] and in the test with MCF7 [2] was Active. Further, the result in the test on MCF7 [1] was inactive.

`CO/C1=C\C(C)=C\[C@@H](C)[C@@H](O)[C@@H](C)C/C(C)=C/C=C/[C@H](OC)[C@@H]([C@@H](C)[C@@H](O)[C@H](C)[C@@]2(O)C[C@@H](O)[C@H](C)[C@@H](C(C)C)O2)OC1=O`: the result in the test with MCF7 [1] was inactive. The result in the test on MCF7 [2] and in the test on MCF7 [3] was Active.

As for `CO/C1=C\C(C)=C\[C@@H](C)[C@@H](O)[C@@H](C)C/C(C)=C/C=C/[C@H](OC)[C@@H]([C@@H](C)[C@@H](O)[C@H](C)[C@@]2(OC)C[C@@H](OC)[C@H](C)[C@@H](C(C)C)O2)OC1=O`, the outcome in the test with MCF7 [4] and in the test on MCF7 [2] was Active. Besides, the outcome with MCF7 [1] was inactive.

In the case of `CO/C1=C\C(C)=C\[C@@H](C)[C@@H](O)[C@@H](C)C/C(C)=C/C=C/[C@H](OC)[C@@H]([C@@H](C)[C@@H](O)[C@H](C)[C@@]2(O)C[C@@H](OC)[C@H](C)[C@@H](C(C)C)O2)OC1=O` [BAFILOMYCIN G], the outcome with MCF7 [5] and with MCF7 [2] was Active. In the test with MCF7 [1], the result was inactive.

For the molecule `CO/C1=C\C(C)=C\[C@@H](C)[C@@H](O)[C@@H](C)C/C(C)=C/C=C/[C@H](OC)[C@@H]([C@@H](C)[C@@H](O)[C@H](C)[C@@]2(O)C[C@@H](OC(=O)C[C@@H]3SC[C@@H](C(=O)O)NC3=O)[C@H](C)[C@@H](C(C)C)O2)OC1=O`, the result in the test on MCF7 [4] and with MCF7 [2] was Active. In the test on MCF7 [1], the outcome was inactive.

Turning to `CO/C1=C\C(C)=C\[C@@H](C)[C@@H](O)[C@@H](C)C/C(C)=C/C=C/[C@H](OC)[C@@H]([C@@H](C)/C=C(\C)C2=C[C@@H](OC)[C@H](C)[C@@H](C(C)C)O2)OC1=O`, the result with MCF7 [1] and in the test on MCF7 [6] was Active. In addition, the outcome with MCF7 [2] was inactive.

With `CO[C@H]1C[C@@H]2CC[C@@H](C)[C@@](O)(O2)C(=O)C(=O)N2CCCC[C@H]2C(=O)O[C@H]([C@H](C)C[C@@H]2CC[C@@H](O)[C@H](OC)C2)CC(=O)[C@H](C)/C=C(\C)[C@@H](O)[C@@H](OC)C(=O)[C@H](C)C[C@H](C)/C=C/C=C/C=C/1C`, the result with MCF7 [7] was Active.
